pEC50, pIC50: −log10 of the molar value.

Broadly, the Emax is the greatest response seen or fitted, relative to the assay's reference. The term pEC50 denotes the negative decadic logarithm of the EC50, by convention in mol/L. A word on the inhibition in vivo: it is the relative decrease from the control value, in per cent. The term pIC50 denotes the negative decadic logarithm of the IC50, by convention in mol/L. A word on the EC50: it is the midpoint of the concentration-response curve. Broadly, the solubility is the dissolved amount per volume that the medium holds. A higher solubility goes with a readily soluble substance. The term bioavailability denotes the share of a dose that reaches the circulation, judged against a reference dose that is usually intravenous.

Data set [1] concerns Rattus norvegicus. The data set is described as follows: Analgesic activity in Sprague-Dawley rat acute inflammatory pain model assessed as inhibition of carrageenan-induced thermal hypersensitivity of paw withdrawal latency at 30 mg/kg, ip dosed 30 mins before thermal hypersensitivity assessment. As to conditions: route intraperitoneal. Format: functional. The essentials: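 Male Sprague-Dawley rats (200–350 g) received 3, 10 or 30 mg/kg ip in 10% DMSO/PEG 400, n = 6. Dosing was 30 min before testing, and testing was 2 h after intraplantar carrageenan in the right hind paw. Hargreaves radiant heat on 30 °C glass, 4.50 amp, 20.48 s cutoff; each paw tested 3 times ~5 min apart. PWL is the mean of the two shortest latencies.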

Data set [2] relates to Rattus norvegicus. The data set is described as follows: Analgesic activity in Sprague-Dawley rat osteoarthritis pain model assessed as increase in maximum compressive grip force at 30 mg/kg, ip dosed 30 mins before grip force assessment. It counts as functional. Conditions: route intraperitoneal. The gist of the method: (§1)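 Male Sprague-Dawley rats (200–350 g) were tested at least 21 days after MIA injection. Dosing was 3, 10 or 30 mg/kg ip in 10% DMSO/PEG 400, 30 min before testing; n = 12 per group. Hindlimb grip force was measured twice ~2 min apart to get CFmax, normalised to body weight. Vehicle group set as 0%, age-matched naive group as 100%.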

Data set [3] concerns Rattus norvegicus. The data set is described as follows: Analgesic activity in ip dosed Sprague-Dawley rat osteoarthritis pain model assessed as increase in maximum compressive grip force dosed 30 mins before grip force assessment. It counts as functional, organism-based. The essentials:
as §1

Data set [4] has as its system Rattus norvegicus. Put plainly: Analgesic activity in Sprague-Dawley rat persistent pain model assessed as inhibition of flinching behavior at 30 mg/kg, ip dosed 30 mins before formalin challenge measured for 20 mins following formalin challenge. As to conditions: route intraperitoneal. It counts as functional. The gist of the method: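 Male Sprague-Dawley rats (200–350 g) were dosed ip in 10% DMSO/PEG 400 (3, 10, 30 mg/kg; n = 6) 30 min before formalin. They then received 50 µl of 5% formalin s.c. into the dorsal right hind paw. Flinches of the injected paw were counted 30–50 min after injection (phase II), sampling one 60 s period per 5 min interval.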

Data set [5] relates to Rattus norvegicus. Put plainly: Neurotoxicity in Sprague-Dawley rat assessed as induction of rotarod performance deficit at 3 to 30 mg/kg, ip and measured once animals were placed back on rotarod apparatus for 3 consecutive testing trials 30 mins following compound dosing. Also noted: dose 3-30 mg/kg, route intraperitoneal. Format: toxicity, organism-based. As to conditions: in vivo, 0.5 h. The gist of the method: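 Male rats first receive three training sessions on an accelerating rod, 0–20 rpm over 60 s. Dosing is 3, 10, 30 mg/kg ip in 10% DMSO/PEG400, n = 6 per group. There are 3 consecutive trials at 30 min post-dose, recording fall latency with a 60 s cut-off.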
For orientation: Falling from the rotarod earlier than controls is read as motor impairment.

For data set [6], the system named is Rattus norvegicus. Put plainly: Cardiovascular toxicity in anesthetized Sprague-Dawley rat assessed as changes in mean arterial pressure at 10 mg/kg, iv by hemodynamic function study. Format: organism-based, Artery. Details: dose 10 mg/kg, route intravenous. Conditions: in vivo.
In data set [7] the test system is Rattus norvegicus. Put plainly: Cardiovascular toxicity in anesthetized Sprague-Dawley rat assessed as changes in heart rate at 10 mg/kg, iv by hemodynamic function study. Format: organism-based. Also noted: dose 10 mg/kg, route intravenous. Conditions: in vivo.
Data set [8] concerns Rattus norvegicus. Put plainly: Cardiovascular toxicity in anesthetized Sprague-Dawley rat assessed as changes in dp/dt rate at 10 mg/kg, iv by hemodynamic function study. Conditions: in vivo. Details: dose 10 mg/kg, route intravenous. Format: organism-based.
The nature of data set [9]: Therapeutic index, ratio of cardiovascular effect in Sprague-Dawley rat at 10 mg/kg, iv to EC50 for analgesic activity in ip dosed Sprague-Dawley rat osteoarthritis pain model. Format: organism-based. Details: dose 10 mg/kg, route intravenous. As to conditions: in vivo, read-out: TI.
A short description of data set [10]: Inhibition of Voltage-dependent N-type calcium channel in human IMR32 cells by FLIPR based Ca(2+) flux assay. It counts as cell-based, IMR-32. The gist of the method: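 IMR32 cells were plated at 120,000/well and grown 48 h at 37 °C, 5% CO₂. Cells were loaded with Calcium 4 dye in HBSS/1 mM HEPES pH 7.4 for 1.5 h at room temperature, with antagonists present for 1 h of loading.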

Data set [11] addresses Voltage-gated L-type calcium channel (Rattus norvegicus, UniProt P22002+Q02485+P27732). Put plainly: Inhibition of L-type calcium channel in Sprague-Dawley rat aorta assessed as relaxation of Kcl-induced tissue contraction by aortic ring relaxation assay. Format: tissue-based.
Data set [12] can be described thus: Aqueous solubility of the compound. Format: physicochemical. Conditions: buffer.
Data set [13] can be described thus: Protein binding in plasma. It counts as ADME, cell-free. Conditions: read-out: PPB.
Data set [14] can be described thus: Stability in human liver microsomes assessed as compound remaining measured after 30 mins. It counts as ADME, Microsome. As to conditions: read-out: Stability. The gist of the method:
(§2)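 Compound is incubated with human or rat liver microsomes, and percent parent remaining is measured after 30 min.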
In general terms: Liver microsomes are a subcellular fraction often used to study metabolism.

Data set [15] in a line: Stability in rat liver microsomes assessed as compound remaining measured after 30 mins. Format: ADME, Microsome. As to conditions: read-out: Stability. The gist of the method:
as §2

The nature of data set [16]: Bioavailability in ip dosed Sprague-Dawley rat. Format: ADME, organism-based. Conditions: in vivo.
Data set [17] addresses Voltage-dependent N-type calcium channel subunit alpha-1B (Rattus norvegicus, UniProt Q02294). Put plainly: Inhibition of rat Cav2.2 expressed in HEK293 cells under inactivating depolarizing conditions at holding potential of -80 to -95 mV and stepped to 0 mV once every 5 seconds by whole cell patch clamp assay. Background: Patch clamp records ionic current or voltage across a cell membrane.

Data set [18] has as its system Rattus norvegicus. The data set is described as follows: Analgesic activity in Sprague-Dawley rat persistent pain model assessed as inhibition of flinching behavior at 10 mg/kg, ip dosed 30 mins before formalin challenge measured for 20 mins following formalin challenge.

Sequence of Voltage-dependent N-type calcium channel subunit alpha-1B (Q02294 whole entry): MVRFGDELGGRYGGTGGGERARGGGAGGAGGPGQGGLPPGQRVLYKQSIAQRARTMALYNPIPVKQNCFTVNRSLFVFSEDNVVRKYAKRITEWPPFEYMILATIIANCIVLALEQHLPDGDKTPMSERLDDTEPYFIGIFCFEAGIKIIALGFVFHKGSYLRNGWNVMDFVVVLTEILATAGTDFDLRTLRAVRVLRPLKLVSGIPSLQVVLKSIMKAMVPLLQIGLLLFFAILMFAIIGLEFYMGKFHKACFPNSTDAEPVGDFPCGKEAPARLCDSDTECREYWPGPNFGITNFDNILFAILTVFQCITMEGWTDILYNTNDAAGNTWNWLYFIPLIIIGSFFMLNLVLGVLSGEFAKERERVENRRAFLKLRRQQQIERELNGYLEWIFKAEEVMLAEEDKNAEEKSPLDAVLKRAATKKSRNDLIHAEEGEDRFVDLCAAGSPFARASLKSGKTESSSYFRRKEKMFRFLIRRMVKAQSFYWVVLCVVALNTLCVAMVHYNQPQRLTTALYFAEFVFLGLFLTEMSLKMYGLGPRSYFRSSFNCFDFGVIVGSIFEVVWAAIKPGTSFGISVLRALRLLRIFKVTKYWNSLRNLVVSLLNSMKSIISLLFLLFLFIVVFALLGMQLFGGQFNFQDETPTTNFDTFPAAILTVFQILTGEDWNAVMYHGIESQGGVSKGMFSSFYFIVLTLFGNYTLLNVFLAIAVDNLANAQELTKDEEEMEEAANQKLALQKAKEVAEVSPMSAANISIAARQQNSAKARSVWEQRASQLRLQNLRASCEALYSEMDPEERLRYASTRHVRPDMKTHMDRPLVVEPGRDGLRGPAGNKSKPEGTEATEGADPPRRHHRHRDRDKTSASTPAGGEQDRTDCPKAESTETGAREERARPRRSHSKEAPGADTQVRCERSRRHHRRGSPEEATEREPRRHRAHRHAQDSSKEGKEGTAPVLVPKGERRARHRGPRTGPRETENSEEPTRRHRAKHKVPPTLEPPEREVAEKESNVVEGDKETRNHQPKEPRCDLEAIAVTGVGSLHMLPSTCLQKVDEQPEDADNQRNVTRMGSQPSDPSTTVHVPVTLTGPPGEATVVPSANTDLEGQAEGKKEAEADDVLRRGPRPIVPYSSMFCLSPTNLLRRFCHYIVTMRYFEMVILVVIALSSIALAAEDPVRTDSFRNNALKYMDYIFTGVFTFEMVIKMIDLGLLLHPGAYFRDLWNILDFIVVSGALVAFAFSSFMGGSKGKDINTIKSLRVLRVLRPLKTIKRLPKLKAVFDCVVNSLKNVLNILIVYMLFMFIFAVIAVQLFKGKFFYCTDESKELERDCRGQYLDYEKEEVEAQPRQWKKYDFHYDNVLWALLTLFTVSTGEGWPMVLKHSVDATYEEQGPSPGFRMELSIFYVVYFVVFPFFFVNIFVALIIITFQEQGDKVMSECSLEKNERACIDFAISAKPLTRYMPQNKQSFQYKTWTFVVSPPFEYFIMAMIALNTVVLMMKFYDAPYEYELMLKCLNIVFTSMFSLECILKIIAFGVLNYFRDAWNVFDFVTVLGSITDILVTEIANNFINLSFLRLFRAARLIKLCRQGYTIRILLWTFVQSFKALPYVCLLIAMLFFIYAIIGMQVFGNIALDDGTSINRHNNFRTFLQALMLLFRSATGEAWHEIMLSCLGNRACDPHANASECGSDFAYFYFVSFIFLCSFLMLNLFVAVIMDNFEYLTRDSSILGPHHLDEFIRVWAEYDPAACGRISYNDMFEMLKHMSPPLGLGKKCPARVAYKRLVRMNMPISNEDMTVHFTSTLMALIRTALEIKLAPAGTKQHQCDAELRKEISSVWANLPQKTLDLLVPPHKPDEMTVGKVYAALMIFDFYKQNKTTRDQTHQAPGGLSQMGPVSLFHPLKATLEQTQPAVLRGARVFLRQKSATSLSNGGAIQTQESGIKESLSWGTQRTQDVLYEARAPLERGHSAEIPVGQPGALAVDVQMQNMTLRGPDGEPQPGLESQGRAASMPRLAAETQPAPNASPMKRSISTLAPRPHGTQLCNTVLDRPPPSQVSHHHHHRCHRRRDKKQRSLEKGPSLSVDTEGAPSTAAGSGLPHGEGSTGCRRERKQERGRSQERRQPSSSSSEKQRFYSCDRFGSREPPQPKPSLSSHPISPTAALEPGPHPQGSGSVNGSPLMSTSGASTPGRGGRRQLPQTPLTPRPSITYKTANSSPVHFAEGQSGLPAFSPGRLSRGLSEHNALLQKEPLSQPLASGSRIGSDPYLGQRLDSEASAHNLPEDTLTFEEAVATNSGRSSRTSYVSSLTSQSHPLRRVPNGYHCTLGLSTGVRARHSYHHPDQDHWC

With `O=C(N[C@H]1CC[C@H]2CN(Cc3cccc(C(F)(F)F)c3)C[C@H]21)C(C1CCCCC1)C1CCCCC1`, the Emax at 30 mg/kg was 67% with Rattus norvegicus [1] and 87% with Rattus norvegicus [2]. Further, the pEC50 with Rattus norvegicus [3] is 5.70. Besides, the inhibition in vivo at 30 mg/kg with Rattus norvegicus [4] came out at 51%. Besides, the Activity result in the data set on Rattus norvegicus [5], with Rattus norvegicus [6], with Rattus norvegicus [7] and in the data set with Rattus norvegicus [8] was “Non-toxic” throughout. Besides, the selectivity ratio in [9] was over 15. In [10] (Homo sapiens, IMR-32, read-out: pIC50 (converted)), the IC50 was 468 nM. In addition, the pIC50 in data set [10] (imr-32, read-out: IC50) was 6.34; in data set [17], 7.39. For the same compound, the EC50 in data set [11] was found to be 46 µM. For the same compound, in data set [11] (rat), the “inhibition (INH)” value is “Dose-dependent effect”. The compound also had a solubility in [12] of under 3 µM. In data set [13], the fraction unbound was under 0.01. The remaining at 0.5 h in [14] and in [15] was under 5% throughout. Also, in data set [16], the bioavailability stood at 41%. For the same compound, in the data set on Rattus norvegicus [18], the inhibition in vivo at 10 mg/kg was 51%.

(Values after ChEMBL document CHEMBL2046441, “Synthesis and SAR of 4-aminocyclopentapyrrolidines as N-type Ca²⁺ channel blockers with analgesic activity” (Bioorg Med Chem, 2012).)
